Consider 6 molecules from ChEMBL document CHEMBL1123264, “Conformationally restricted congeners of hypotensive and platelet aggregation inhibitors: 6-aryl-5-methyl-4,5-dihydro-3(2H)-pyridazinones derived from 5H-indeno[1,2-c]pyridazine” (J Med Chem, 1986).

Molecules are shown by their SMILES. Calls of active or inactive are those of the source. The calls are words filed in the database; no cut-off is given here.

The species entered for series [1] is Cavia porcellus. Kind of series: Compound was tested in vitro for antiaggregation induced by thrombin at 0.625 IU/mL in guinea pig PRP after 2 min. The format is functional. In outline: (§1)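 Born method. Citrated (3.8%, 1:10) aortic blood from fasted male guinea pigs under pentobarbital, centrifuged to give platelet-rich plasma. Incubated 10 min at room temperature with compound at 66 μM. Aggregation triggered by ADP, equine tendon collagen or thrombin. Result is % inhibition vs controls, mean of five experiments; thrombin values read at 2 or 4 min.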

Series [2] is described as follows: Compound was tested for its lethality in vivo in mouse. It is filed as ADME, organism-based.
The species entered for a further series is Mus musculus. Kind of series: In vitro antithrombotic activity in mouse. The format is functional. To be noted: in the assay text read “In vivo” for “In vitro”. In outline:
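Male Swiss mice, 20–30 g, 10/group. Oral dose in 1% hydroxymethylcellulose, equimolar to ASA 20 mg/kg. At 1 h, iv tail injection of collagen (200 μg/mL) plus adrenaline (200 μM), 10 mL/kg, after warming at 27 °C. Death or hind-limb paralysis over 15 min counted; % protection = (Nc−Nt)/Nc×100.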

Series [3] is filed under the species Rattus norvegicus. In words: (§2) relative activity with respect to the dihydralazine was determined. The format is functional. In outline:
(§3)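 SH rats, fasted, given a single oral dose of 12.5 mg/kg in 1% methylcellulose by gavage. Tail-cuff systolic pressure read hourly; area under the curve taken over 0–6 h. Dihydralazine was the reference; relative activity is AUC(dihydralazine)/AUC(compound), and a smaller AUC means higher activity.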

For series [4], the species on record is Cavia porcellus. In words: Compound was tested in vitro for antiaggregation induced by collagen (0.8 ug/mL) in guinea pig PRP. It is filed as functional. The method, boiled down: as §1
A short description of series [5]: (§4) Area under curve was determined for 0-6 hr duration using dihydralazine as reference drug for the peak blood pressure. The format is ADME. Set-up: concentration or dose not given beside the values. In outline:
as §3

Series [6] relates to Rattus norvegicus. Kind of series: Compound was evaluated for its antiinflammatory activity in rat by Carrageenan paw edema test; Inactive. The format is functional, organism-based. The method, boiled down:
(§5)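 Male Sprague-Dawley rats, 130–150 g, fasted 18 h, 8/group. Compound in 1% carboxymethylcellulose by gavage; 1 h later 0.1 mL 1% carrageenin injected into the right hind paw. Paw volume measured by plethysmometer at 0, 1 and 3 h. Inhibition at 3 h vs vehicle controls; ED50 is the dose giving 50% inhibition.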
On the technique in general: The carrageenan paw model is a standard test of acute inflammation.

Series [7] is filed under the species Cavia porcellus. In words: Compound was tested in vitro for antiaggregation induced by 0.5 uM ADP in guinea pig PRP. The format is functional. The method, boiled down: as §1
The species entered for series [8] is Cavia porcellus. In words: In vitro inhibition of platelet aggregation induced by 0.5 uM ADP (irreversible activity) was determined in guinea pig PRP. It is filed as functional. The method, boiled down:
as §1

The species named for series [9] is Rattus norvegicus. Kind of series: Dose that lowers blood pressure by 25 mm Hg was determined in spontaneous hypertensive rats (SHR). The format is functional. In outline: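 Conscious SH rats, 150–200 g, fasted 12 h, warmed at 33 °C for 30 min before tail-cuff plethysmography of systolic pressure. Suspension in 1% methylcellulose by gavage at 1.56, 3.125, 6.25, 12.5 and 25 mg/kg, 6 rats/dose, read hourly for 6 h. ED25 is the dose lowering pressure by 25 mmHg at peak, taken from log dose-response curves.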

The species named for series [10] is Cavia porcellus. Kind of series: Compound was tested in vitro for its antiaggregation induced by thrombin at 0.625 IU/mL in guinea pig PRP after 4 min. The format is functional. In outline: as §1
For series [11], the species on record is Rattus norvegicus. Kind of series: Compound was evaluated for its antiulcer activity in rat. It is filed as functional. The method, boiled down:
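Male Sprague-Dawley rats, 180–250 g, 8/group, fasted 24 h with water. Compound by gavage right after indomethacin 15 mg/kg ip. Stomachs examined 5 h later under a 10× microscope; lesion number and severity scored on an arbitrary scale. ED50 is the dose reducing lesions by 50%.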

The species named for series [12] is Cavia porcellus. Kind of series: Compound was tested in vitro for antiaggregation induced by thrombin at 0.625 IU/mL in guinea pig PRP after 4 min. It is filed as functional. The method, boiled down:
as §1

Series [13] has as its system Rattus norvegicus. In words: Compound was evaluated for its antiinflammatory activity in rat by Carrageenan paw edema test. The format is functional. In outline: as §5
The species entered for series [14] is Rattus norvegicus. In words: Antihypertensive activity in normotensive rats. It is filed as functional. The method, boiled down:
(§6)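 Unanesthetized male Sprague-Dawley rats, 150–200 g, fasted 12 h, warmed at 33 °C for 30 min. Oral dosing at 6.25, 12.5 and 25 mg/kg; dihydralazine 0.78–6.25 mg/kg po. Tail-cuff systolic pressure read hourly for 6 h, 6 rats/dose. ED25 is the dose lowering pressure by 25 mmHg at peak, taken from log dose-response curves.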

For series [15], the species on record is Rattus norvegicus. In words: (§7) Relative activity with respect to the dihydralazine was determined. The format is functional. The method, boiled down:
as §3

Series [16] is filed under the species Rattus norvegicus. Described as §4. It is filed as functional, organism-based. The method, boiled down:
as §3

Series [17] is described as follows: as §2. The format is functional. In outline: as §3
For series [18], the species on record is Rattus norvegicus. In words: Compound was tested for antihypertensive activity in normotensive rats and the dose that lowered by 25 mmHg of the blood pressure was determined. It is filed as functional. In outline: as §6
Series [19] is described as follows: as §7. It is filed as functional. The method, boiled down: as §3

With `CC(=O)Nc1ccc2c(c1)CC1CC(=O)N(C)N=C21` (stereo not drawn), the Activity in the series filed under Cavia porcellus [1] is recorded as 5; in the series listed under Mus musculus, 50; in the series filed under Rattus norvegicus [3], 0.6; in the series listed under Cavia porcellus [4] it was 40; in the series filed under Cavia porcellus [7], 4; in the series listed under Cavia porcellus [8], 23. For the same molecule, in the series filed under Cavia porcellus [10], the Activity was 37. Besides, in series [2], the LD50 (commonly the dose expected to kill half of the subjects tested) amounted to 1000 mg/kg. In addition, the AUC units in series [5] is recorded as 31960. The ED50 (usually the midpoint of the dose-response relation) in the series on Rattus norvegicus [6] is “inactive”. The molecule further yielded an ED25 in the series listed under Rattus norvegicus [9] of 15 mg/kg.

In the case of `CC(=O)Nc1ccc2c(c1)CC1CC(=O)NN=C21` (stereo not drawn), the median effective dose (ED50) in the series listed under Rattus norvegicus [11] turned out to be 0.3 mg/kg; in the series on Rattus norvegicus [13], 160 mg/kg. Also, the Activity in the series filed under Cavia porcellus [1] amounted to 95; in the series filed under Cavia porcellus [12], 100; in the series listed under Mus musculus, 100; in the series filed under Cavia porcellus [4], 73; in the series listed under Cavia porcellus [7] it was 45; in the series filed under Rattus norvegicus [15], 1.02. Besides, the Activity in the series listed under Cavia porcellus [8] came out at 81. The LD50 in series [2] amounted to 1000 mg/kg. Also, the ED25 turned out to be 25 mg/kg in the series filed under Rattus norvegicus [14] and 2.6 mg/kg in the series listed under Rattus norvegicus [9]. The AUC units in series [5] was determined as 17560.

Molecule `N/N=c1\[nH][nH]/c(=N\N)c2ccccc12` [DIHYDRALAZINE] displayed an AUC units in the series listed under Rattus norvegicus [16] of 17900. The molecule further displayed an Activity in series [17] of 1. Besides, the ED25 in the series filed under Rattus norvegicus [18] worked out at 3.12 mg/kg; in the series filed under Rattus norvegicus [9], 0.72 mg/kg.

With `CN1N=C2c3ccc(N)cc3CC2CC1=O` (stereo not drawn), the Activity in the series listed under Cavia porcellus [1] is listed as 36; in the series listed under Cavia porcellus [12], 37; in the series listed under Mus musculus it was 58; in the series filed under Cavia porcellus [4] it was 26; in the series filed under Cavia porcellus [7], 7; in the series listed under Rattus norvegicus [15], 0.49. Besides, the Activity in the series listed under Cavia porcellus [8] is on record as 33. Besides, the LD50 in series [2] amounted to 750 mg/kg. Moreover, in series [5], the AUC units was found to be 36740. Moreover, the ED50 entry with Rattus norvegicus [6] is “inactive”. Moreover, in the series listed under Rattus norvegicus [9], the ED25 came to 15.5 mg/kg.

Take `Nc1ccc2c(c1)CC1CC(=O)NN=C21` (stereo not drawn): the ED50 in the series listed under Rattus norvegicus [11] was 100 mg/kg; in the series with Rattus norvegicus [13], 40.8 mg/kg. Moreover, the Activity in the series filed under Cavia porcellus [1] was 44; in the series listed under Cavia porcellus [12] it was 34; in the series listed under Mus musculus, 87; in the series filed under Cavia porcellus [4] it was 58; in the series listed under Cavia porcellus [7], 31; in the series listed under Rattus norvegicus [15], 0.74. Also, in the series filed under Cavia porcellus [8], the Activity is given as 66. Moreover, in series [2], the LD50 amounted to 308 mg/kg. Moreover, in series [5], the AUC units was 24350. The ED25 in the series listed under Rattus norvegicus [9] was 2.6 mg/kg.

For `CC(Cl)C(=O)Nc1ccc2c(c1)CC1CC(=O)NN=C21` (stereo not drawn), the figures for the ED50 in the series filed under Rattus norvegicus [11] and with Rattus norvegicus [13] were 0.3 mg/kg and 155 mg/kg, respectively. For the same molecule, the Activity was determined as 84 in the series listed under Cavia porcellus [1]; 0.66 in series [19]; 83 in the series filed under Cavia porcellus [12]; 62 in the series filed under Mus musculus; 60 in the series filed under Cavia porcellus [4]; 48 in the series listed under Cavia porcellus [7]. This molecule also displayed an Activity in the series filed under Cavia porcellus [8] of 40. This molecule also gave an LD50 in series [2] of 1000 mg/kg. The molecule also came in with an AUC units in series [5] of 27140. The molecule also gave an ED25 in the series listed under Rattus norvegicus [9] of 10 mg/kg.
